Test results from the array DNA melting data of Ke et al. (doi:10.1101/2024.01.08.574731).

Legend:
[1] = folding enthalpy; higher = less favourable; fluorescence melt of hairpins on a sequencing array, two-state fit; conditions: sodium 0.088 M
In short: (§1)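 On a sequenced MiSeq flow cell, library hairpins with annealed Cy3 and quencher oligos were imaged for Cy3 fluorescence in 2.5 °C steps up to 60 °C, in 50 mM Na-HEPES pH 8.0, 25 mM NaCl. Normalisation used pre-quench Cy3 and control constructs. Bootstrapped two-state fits gave melting temperature and folding enthalpy, combined by inverse variance across four replicates and with fitted temperatures raised by 9.35 °C to match UV melts.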

[2] = melting temperature; fluorescence melt of hairpins on a sequencing array, two-state fit, raised by 9.35 °C to match UV melts; conditions: sodium 0.088 M
In short: as §1

| Sequence | folding enthalpy [1] [kcal/mol] | Tm [2] [°C] |
| --- | --- | --- |
| GTGGAAGGAAACTTCTGC (..((((....))))..) | -14.4 | 34.1 |
| GTGGACCCGAAAGGGCAC (((..(((....)))))) | -16.6 | 49.3 |
| GTGGACGAAAGTCCGCAC ((((((....)))..))) | -11.8 | 55.7 |
| GTGGACGAAAGTCGGCAC ((((((....)))..))) | -15.5 | 39.8 |
| GTGGACGGAAACGTTCGC (.(.(((....))).).) | -26.6 | 45 |
| GTGGAGCGAAAGCTACAC (((.(((....))).))) | -30.8 | 68.2 |
| GTGGAGCGAAAGCTGCAC (((.(((....))).))) | -34 | 62.4 |
| GTGGAGGAAACTCCAC ((((((....)))))) | -35.2 | 60.1 |
| GTGGAGGGAAACCTCCGC (.(((((....))))).) | -37.6 | 56.2 |
| GTGGATACGAAAGTACAC (((..(((....)))))) | -13.5 | 36.8 |
| GTGGATGGAAACATCCAC (((((((....))))))) | -50.1 | 65.1 |
| GTGGATGGAAACATCTAC ((.((((....)))).)) | -31 | 46.8 |
| GTGGATGGAAACATCTGC (..((((....))))..) | -23 | 37.6 |
| GTGGCACGAAAGTGCAC (((.(((....)))))) | -11 | 52.1 |
| GTGGCAGGAAACCGCCAC (((((.(....).))))) | -46.8 | 55.9 |
| GTGGCAGGAAACTGCTGC (..((((....))))..) | -17.4 | 44.2 |
| GTGGCAGGAAACTGTCGC (.(.(((....))).).) | -27.3 | 45.7 |
| GTGGCATCGAAAGATCAC (((..(((....)))))) | -12.8 | 34.2 |
| GTGGCCCGAAAGGGCAC (((.(((....)))))) | -10.3 | 62 |
| GTGGCCGAAAGGCAACAC ((((((....)))..))) | -13.3 | 55.5 |
| GTGGCCGAAAGGCCCAC ((((((....))).))) | -10.5 | 57.5 |
| GTGGCCGAAAGGCCCCAC ((((((....)))..))) | -5.99 | 38.1 |
| GTGGCCGAAAGGCGGCAC ((((((....)))..))) | -13.8 | 46.7 |

| Sequence | folding enthalpy [1] [kcal/mol] | Tm [2] [°C] |
| --- | --- | --- |
| GTGGCCGAAAGGCTCAC ((((((....))).))) | -16.2 | 54.9 |
| GTGGCCGGAAACAGCCAC (((((.(....).))))) | -47.6 | 54.5 |
| GTGGCGCCGAAAGGCCAC (((..(((....)))))) | -13.8 | 57.8 |
| GTGGCGGGAAACCGTCGC (.(.(((....))).).) | -24.9 | 50.5 |
| GTGGCGTCGAAAGACCAC (((..(((....)))))) | -12.9 | 44.5 |
| GTGGGCGAAAGCCCCCAC ((((((....)))..))) | -7.28 | 38.7 |
| GTGGGCGAAAGCCCTCAC ((((((....)))..))) | -8.43 | 39.5 |
| GTGGGCGAAAGCCGCCAC ((((((....)))..))) | -13.3 | 42.3 |
| GTGGGCGAAAGCCTCAC ((((((....))).))) | -15.5 | 51.9 |
| GTGGGCGAAAGCCTGCAC ((((((....)))..))) | -12.4 | 45.3 |
| GTGGTACGAAAGTACAC (((.(((....)))))) | -15 | 49.7 |
| GTGGTAGGAAACTATCAC (((.(((....))).))) | -28.4 | 44.4 |
| GTGGTCCGAAAGGACAC (((.(((....)))))) | -12.8 | 53.2 |
| GTGGTCGAAAGACATCAC ((((((....)))..))) | -14.3 | 34.2 |
| GTGGTCGAAAGACGACAC ((((((....)))..))) | -15.4 | 47.2 |
| GTGGTCGAAAGACGTCAC ((((((....)))..))) | -13.5 | 36.2 |
| GTGGTCGAAAGACTGCAC ((((((....)))..))) | -14.7 | 40.8 |
| GTGGTCGGAAACAACCAC (((((.(....).))))) | -29.4 | 45.4 |
| GTGGTCGGAAACGACTGC (..((((....))))..) | -14.3 | 49.5 |
| GTGGTCGGAAACGATCAC (((.(((....))).))) | -44.6 | 55.7 |
| GTGGTGACGAAAGTCCAC (((..(((....)))))) | -19 | 45.6 |
| GTGGTTGCGAAAGCACAC (((..(((....)))))) | -15.6 | 42.7 |
| GTGTAAACGAAAGTTCAC (((..(((....)))))) | -18 | 33.7 |

| Sequence | folding enthalpy [1] [kcal/mol] | Tm [2] [°C] |
| --- | --- | --- |
| GTGTAACGAAAGTTCCAC (((.(((....))).))) | -22.6 | 38.9 |
| GTGTACACGAAAGTGCAC (((..(((....)))))) | -19 | 47.1 |
| GTGTACCGAAAGGTTCAC (((.(((....))).))) | -35.8 | 53.1 |
| GTGTACGAAAGTACAC ((((((....)))))) | -29.7 | 69.1 |
| GTGTACGAAAGTACCAC ((((((....))).))) | -13.3 | 44.4 |
| GTGTACGAAAGTACCCAC ((((((....)))..))) | -10.3 | 31.9 |
| GTGTACGAAAGTACTCAC ((((((....)))..))) | -11.4 | 35.7 |
| GTGTACGAAAGTATCAC ((((((....))).))) | -22.8 | 43.6 |
| GTGTACGCGAAAGCGCAC (((..(((....)))))) | -16.7 | 48.9 |
| GTGTACGGAAACACACAC ((((..(....)..)))) | -12.6 | 31.9 |
| GTGTACTCGAAAGAGCAC (((..(((....)))))) | -21.8 | 43.5 |
| GTGTAGCCGAAAGGCCAC (((..(((....)))))) | -17.3 | 47 |
| GTGTAGCGAAAGCTGCAC (((.(((....))).))) | -36.6 | 63.9 |
| GTGTAGGGAAACCTACGC (.(((((....))))).) | -17.9 | 50 |
| GTGTATGGAAACATACGC (.(((((....))))).) | -20.1 | 48.5 |
| GTGTATGGAAACATATGC (..((((....))))..) | -24.1 | 30.7 |
| GTGTCACGAAAGTGCCAC (((.(((....))).))) | -51.5 | 52.2 |
| GTGTCAGGAAACTAACAC ((((.((....)).)))) | -20.3 | 33.5 |
| GTGTCAGGAAACTGACGC (.(((((....))))).) | -40.5 | 55.4 |
| GTGTCAGGAAACTGATAC ((.((((....)))).)) | -29.4 | 45.8 |
| GTGTCAGGAAACTGATGC (..((((....))))..) | -21.1 | 38.3 |
| GTGTCAGGAAACTGGTAC ((..(((....)))..)) | -17.6 | 31.8 |
| GTGTCCGAAAGGACCCAC ((((((....)))..))) | -8.57 | 38.5 |

| Sequence | folding enthalpy [1] [kcal/mol] | Tm [2] [°C] |
| --- | --- | --- |
| GTGTCCGGAAACAGACAC (((((.(....).))))) | -30.1 | 44.9 |
| GTGTCCGGAAACGGGCAC (((.(((....))).))) | -32.4 | 62.4 |
| GTGTCCTCGAAAGAGCAC (((..(((....)))))) | -14.5 | 36 |
| GTGTCGGGAAACCAACAC ((((.((....)).)))) | -33.7 | 42.9 |
| GTGTCGGGAAACCGACGC (.(((((....))))).) | -19.8 | 60.5 |
| GTGTCGGGAAACCGGTAC ((..(((....)))..)) | -22.7 | 37.6 |
| GTGTCGGGAAACTGGCAC (((.(.(....).).))) | -29.2 | 45.9 |
| GTGTCTCGAAAGAGTCAC (((.(((....))).))) | -39.3 | 49.4 |
| GTGTCTGGAAACAGATAC ((.((((....)))).)) | -37.9 | 46.1 |
| GTGTGACGAAAGTCCAC (((.(((....)))))) | -40.2 | 52.3 |
| GTGTGAGGAAACTCACAC (((((((....))))))) | -49.1 | 63.4 |
| GTGTGATCGAAAGATCAC (((..(((....)))))) | -14 | 66.7 |
| GTGTGCCGAAAGGCCAC (((.(((....)))))) | -20.6 | 63.8 |
| GTGTGCGAAAGCAACCAC ((((((....)))..))) | -14.3 | 38.8 |
| GTGTGCGAAAGCAGCCAC ((((((....)))..))) | -13.4 | 36.1 |
| GTGTGCGAAAGCATCCAC ((((((....)))..))) | -11 | 33.9 |
| GTGTGCGGAAACGCGTAC ((..(((....)))..)) | -16.3 | 43.7 |
| GTGTGCGGAAACGTACAC ((((.((....)).)))) | -40.2 | 56.2 |
| GTGTGCGGAAACGTACGC (.((.((....)).)).) | -27.3 | 48 |
| GTGTGGCGAAAGCCCAC (((.(((....)))))) | -18.6 | 63 |
| GTGTGGGGAAACCCGTAC ((..(((....)))..)) | -20.8 | 33.5 |
| GTGTGGGGAAACTCACAC (((((.(....).))))) | -36.3 | 52.3 |
